Test results: ChEMBL document CHEMBL5030505, “Assessment of NR4A Ligands That Directly Bind and Modulate the Orphan Nuclear Receptor Nurr1” (J Med Chem, 2020)
The source made the active and inactive calls. No cut-off for these calls is given here.

Legend:
Assay type in all cases: cell-based
[1] = target: Nuclear receptor subfamily 4 group A member 2 (Homo sapiens) (UniProt P43354); assay: Modulation of full length human Nurr1 expressed in HEK293T cells co-transfected with RXRalpha and luciferase reporter plasmid harboring NurRE response element assessed as increase in luciferase activity incubated for 18 hrs by luciferase reporter gene assay; settings: filed as modulator, dose 0.01-1 µM
Nuclear receptor subfamily 4 group A member 2 (Homo sapiens), sequence (P43354 whole entry): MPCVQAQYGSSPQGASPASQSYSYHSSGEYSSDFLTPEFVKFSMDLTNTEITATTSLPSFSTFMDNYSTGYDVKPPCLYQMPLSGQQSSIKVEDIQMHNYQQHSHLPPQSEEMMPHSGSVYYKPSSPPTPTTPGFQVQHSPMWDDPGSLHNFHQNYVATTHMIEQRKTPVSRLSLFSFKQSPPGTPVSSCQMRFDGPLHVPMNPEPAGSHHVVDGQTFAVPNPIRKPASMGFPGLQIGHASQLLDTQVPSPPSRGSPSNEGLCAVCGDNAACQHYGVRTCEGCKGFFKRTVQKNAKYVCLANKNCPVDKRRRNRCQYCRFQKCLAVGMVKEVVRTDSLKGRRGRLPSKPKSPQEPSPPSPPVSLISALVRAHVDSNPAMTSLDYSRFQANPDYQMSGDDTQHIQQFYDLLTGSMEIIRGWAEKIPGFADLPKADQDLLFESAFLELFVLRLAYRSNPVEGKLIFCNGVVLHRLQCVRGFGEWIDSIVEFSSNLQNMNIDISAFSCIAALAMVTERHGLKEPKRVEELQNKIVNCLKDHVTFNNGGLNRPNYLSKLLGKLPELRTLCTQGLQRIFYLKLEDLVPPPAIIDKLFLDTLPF
How it was run: (§1)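 Full-length Nurr1 plasmid, alone (2 μg) or 1 μg plus full-length RXRα (1 μg), cotransfected with 3xNBRE- or 3xNurRE-luciferase reporter (6 μg) using Lipofectamine 2000, 18 h. Cells replated at 10,000/well for 4 h. Four ligand concentrations, or vehicle (water, ethanol or DMSO), added in quadruplicate for 18 h. Luciferase read. Fold change vs vehicle, mean ± s.e.m., one-way ANOVA vs vehicle.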

[2] = target: Nuclear receptor subfamily 4 group A member 2 (Homo sapiens) (UniProt P43354); assay: Modulation of full length human Nurr1 expressed in SKNBE(2) cells co-transfected with luciferase reporter plasmid harboring NBRE response element assessed as increase in luciferase activity incubated for 18 hrs by luciferase reporter gene assay; settings: SKNBE2, filed as modulator, dose 0.01-1 µM
How it was run: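 Transfection of SK-N-BE(2)-C cells (1:1 EMEM/F12, 10% FBS, 37°C, 5% CO2) used full-length Nurr1 alone (2 μg, no RXRα) with 3xNBRE- or 3xNurRE-luciferase reporter (6 μg) for 18 h. Cells were replated at 10,000/well for 4 h, then exposed to ligand or vehicle in quadruplicate for 18 h. Luminescence was expressed as fold over vehicle, as mean ± s.e.m. (n=4) from 2 independent experiments, one-way ANOVA against vehicle.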

[3] = target: Nuclear receptor subfamily 4 group A member 2 (Homo sapiens) (UniProt P43354); assay: Modulation of full length human Nurr1 expressed in SKNBE(2) cells co-transfected with RXRalpha and luciferase reporter plasmid harboring NBRE response element assessed as increase in luciferase activity incubated for 18 hrs by luciferase reporter gene assay; settings: SKNBE2, filed as modulator, dose 0.01-1 µM
How it was run: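 SK-N-BE(2)-C cells were kept in 1:1 EMEM/F12 with 10% FBS at 37°C and 5% CO2. They were cotransfected with full-length Nurr1 (1 μg), full-length RXRα (1 μg) and 3xNBRE- or 3xNurRE-luc reporter (6 μg) for 18 h, replated at 10,000 cells/well for 4 h, and then treated with ligand or vehicle in quadruplicate for 18 h. The readout was luciferase luminescence as fold over vehicle, reported as mean ± s.e.m. (n=4) from 2 independent experiments, one-way ANOVA.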

[4] = target: Nuclear receptor subfamily 4 group A member 2 (Homo sapiens) (UniProt P43354); assay: Modulation of full length human Nurr1 expressed in SKNBE(2) cells co-transfected with luciferase reporter plasmid harboring NurRE response element assessed as increase in luciferase activity incubated for 18 hrs by luciferase reporter gene assay; settings: SKNBE2, filed as modulator, dose 0.01-1 µM
[5] = target: Nuclear receptor subfamily 4 group A member 2 (Homo sapiens) (UniProt P43354); assay: Modulation of full length human Nurr1 expressed in PC12 cells co-transfected with RXRalpha and luciferase reporter plasmid harboring NurRE response element assessed as increase in luciferase activity incubated for 18 hrs by luciferase reporter gene assay; settings: PC-12, filed as modulator, dose 0.01-1 µM
How it was run: (§2)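 PC12 cells were grown at 37°C and 5% CO2 in […] medium with 15% horse serum and 2.5% FBS. They were transfected with full-length Nurr1 (1 μg) plus full-length RXRα (1 μg) and 3xNBRE- or 3xNurRE-luciferase reporter (6 μg) for 18 h, then replated at 10,000 cells/well for 4 h. Ligand or vehicle (water, ethanol or DMSO) was added in quadruplicate for 18 h. Luminescence was read as fold change over vehicle. Results are mean ± s.e.m., n=4, from 2 independent experiments, analysed by one-way ANOVA against vehicle.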

PC-12 [6] = assay: Cytotoxicity in rat PC-12 cells assessed as reduction in cell viability at 0.01 to 1 uM incubated for 18 hrs by Cell Titer-Glo assay; settings: pc-12, 18 h, dose 0.01-1 µM
How it was run: (§3)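 Cells seeded at 1.5 million per 10-cm dish. Next day they were replated at 10,000 cells/well and rested 4 h. Ligand or vehicle (water, ethanol or DMSO, by ligand) was added in dose-response format in quadruplicate. After 18 h, viability was read by CellTiter-Glo luminescence. Data are mean ± s.e.m., generally representative of 2 independent experiments. One-way ANOVA versus vehicle.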

HEK-293T [7] = assay: Cytotoxicity in human HEK293T cells assessed as reduction in cell viability at 0.01 to 1 uM incubated for 18 hrs by Cell Titer-Glo assay; settings: dose 0.01-1 µM; how it was run: as §3
HEK293T = assay: Modulation of Gal4-fused VP16 expressed in HEK293T cells co-transfected with UAS repoter gene assessed as increase in luciferase activity at 0.01 to 1 uM incubated for 18 hrs by luciferase reporter gene assay; settings: Human alphaherpesvirus 2, filed as modulator, dose 0.01-1 µM
How it was run: (§4)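 Cells in 10-cm dishes were transfected with Gal4-VP16 expression plasmid (2 μg) plus 5xUAS-luciferase reporter (2 μg) for 18 h. They were replated at 10,000 cells/well for 4 h, then given ligand or vehicle (water, ethanol or DMSO) in quadruplicate for 18 h. Luciferase was read with Britelite Plus. Fold change is versus vehicle-treated cells, with one-way ANOVA versus vehicle.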

PC-12 [8] = assay: Modulation of Gal4-fused VP16 expressed in PC12 cells co-transfected with UAS repoter gene assessed as increase in luciferase activity at 0.01 to 1 uM incubated for 18 hrs by luciferase reporter gene assay; settings: Human alphaherpesvirus 2, filed as modulator, dose 0.01-1 µM; how it was run: as §4
[9] = target: Nuclear receptor subfamily 4 group A member 2 (Homo sapiens) (UniProt P43354); assay: Modulation of full length human Nurr1 expressed in PC12 cells co-transfected with luciferase reporter plasmid harboring NurRE response element assessed as increase in luciferase activity incubated for 18 hrs by luciferase reporter gene assay; settings: PC-12, filed as modulator, dose 0.01-1 µM
How it was run: (§5)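 Here PC12 cells (FK-12 medium, 15% horse serum, 2.5% FBS, 37°C, 5% CO2) received full-length Nurr1 (2 μg) without RXRα, plus 3xNBRE- or 3xNurRE-luciferase reporter (6 μg), for 18 h. Cells were replated at 10,000/well for 4 h, then treated with ligand or vehicle in quadruplicate for 18 h. Luciferase luminescence was normalized to vehicle-treated cells. Results are mean ± s.e.m. (n=4) from 2 independent experiments, with one-way ANOVA against vehicle.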

[10] = target: Nuclear receptor subfamily 4 group A member 2 (Homo sapiens) (UniProt P43354); assay: Modulation of full length human Nurr1 expressed in HEK293T cells co-transfected with RXRalpha and luciferase reporter plasmid harboring NBRE response element assessed as increase in luciferase activity incubated for 18 hrs by luciferase reporter gene assay; settings: filed as modulator, dose 0.01-1 µM; how it was run: as §1
[11] = target: Nuclear receptor subfamily 4 group A member 2 (Homo sapiens) (UniProt P43354); assay: Modulation of full length human Nurr1 expressed in HEK293T cells co-transfected with luciferase reporter plasmid harboring NurRE response element assessed as increase in luciferase activity incubated for 18 hrs by luciferase reporter gene assay; settings: filed as modulator, dose 0.01-1 µM; how it was run: as §1
[12] = target: Nuclear receptor subfamily 4 group A member 2 (Homo sapiens) (UniProt P43354); assay: Modulation of full length human Nurr1 expressed in HEK293T cells co-transfected with luciferase reporter plasmid harboring NBRE response element assessed as increase in luciferase activity incubated for 18 hrs by luciferase reporter gene assay; settings: filed as modulator, dose 0.01-1 µM; how it was run: as §1
SKNBE2 = assay: Modulation of Gal4-fused VP16 expressed in SKNBE(2) cells co-transfected with UAS repoter gene assessed as increase in luciferase activity at 0.01 to 1 uM incubated for 18 hrs by luciferase reporter gene assay; settings: Human alphaherpesvirus 2, filed as modulator, dose 0.01-1 µM; how it was run: as §4
SK-N-BE(2) [13] = assay: Cytotoxicity in human SKNBE2 cells assessed as reduction in cell viability at 0.01 to 1 uM incubated for 18 hrs by Cell Titer-Glo assay; settings: dose 0.01-1 µM; how it was run: as §3
[14] = target: Nuclear receptor subfamily 4 group A member 2 (Homo sapiens) (UniProt P43354); assay: Modulation of full length human Nurr1 expressed in PC12 cells co-transfected with luciferase reporter plasmid harboring NBRE response element assessed as increase in luciferase activity incubated for 18 hrs by luciferase reporter gene assay; settings: PC-12, filed as modulator, dose 0.01-1 µM; how it was run: as §5
[15] = target: Nuclear receptor subfamily 4 group A member 2 (Homo sapiens) (UniProt P43354); assay: Modulation of full length human Nurr1 expressed in PC12 cells co-transfected with RXRalpha and luciferase reporter plasmid harboring NBRE response element assessed as increase in luciferase activity incubated for 18 hrs by luciferase reporter gene assay; settings: PC-12, filed as modulator, dose 0.01-1 µM; how it was run: as §2
HEK-293T [16] = assay: Cytotoxicity in human HEK293T cells assessed as reduction in cell viability at 0.5 to 5 uM incubated for 18 hrs by Cell Titer-Glo assay; settings: dose 0.5-5 µM; how it was run: as §3
SK-N-BE(2) [17] = assay: Cytotoxicity in human SKNBE2 cells assessed as reduction in cell viability at 0.5 to 5 uM incubated for 18 hrs by Cell Titer-Glo assay; settings: dose 0.5-5 µM; how it was run: as §3
PC-12 [18] = assay: Cytotoxicity in rat PC-12 cells assessed as reduction in cell viability at 0.5 to 5 uM incubated for 18 hrs by Cell Titer-Glo assay; settings: pc-12, 18 h, dose 0.5-5 µM; how it was run: as §3

| Compound | Activity [1] | Activity [2] | Activity [3] | Activity [4] | Activity [5] | Activity (PC-12 [6]) | Activity (HEK-293T [7]) | Activity (HEK293T) | Activity (PC-12 [8]) | Activity [9] | Activity [10] | Activity [11] | Activity [12] | Activity (SKNBE2) | Activity (SK-N-BE(2) [13]) | Activity [14] | Activity [15] | Activity (HEK-293T [16]) | Activity (SK-N-BE(2) [17]) | Activity (PC-12 [18]) |
| --- | --- | --- | --- | --- | --- | --- | --- | --- | --- | --- | --- | --- | --- | --- | --- | --- | --- | --- | --- | --- |
| O=C(Nc1ccccc1)c1cn2cc(-c3ccccn3)ccc2n1 | Dose-Dependent Effect | Dose-Dependent Effect | Dose-Dependent Effect | Dose-Dependent Effect | Dose-Dependent Effect | Non-Toxic | Non-Toxic | Active | Active | Dose-Dependent Effect | Dose-Dependent Effect | Dose-Dependent Effect | Dose-Dependent Effect | Active | Non-Toxic | Dose-Dependent Effect | Dose-Dependent Effect | – | – | – |
| O=C(O)c1ccc2nc(-c3ccc(F)cc3)[nH]c2c1 | – | – | – | – | – | – | – | – | – | – | – | – | – | – | – | – | – | Non-Toxic | Non-Toxic | Non-Toxic |
